The values that follow come from ChEMBL document CHEMBL1151697, “Synthesis and structure-activity relationships for biphenyl H3 receptor antagonists with moderate anti-cholinesterase activity” (Bioorg Med Chem, 2008).

By pKb is commonly meant the Kb on a negative log10 scale, so that one unit is a factor of ten. In general, Ki refers to a measure of affinity in units of concentration, obtained from inhibition or displacement. Broadly, the EC50 is the concentration giving half of the maximal effect. The inhibition is the percentage by which the read-out fell short of the control. Higher therefore signals strong suppression. In general, IC50 refers to the concentration at which inhibition is half-maximal. High values mean a need for much substance, low ones inhibition by little substance.

Assay [1] has as its target T1, Histamine H3 receptor (Homo sapiens, UniProt Q9Y5N1). The experiment in a line: Antagonist activity at human histamine H3 receptor expressed in SK-N-MC cells by CRE-mediated beta-galactosidase reporter gene assay administered 10 mins before (R)-alpha-methylhistamine challenge after 6 hrs. Type of assay: functional, cell-based. Put shortly: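 SK-N-MC cells stably carrying human H3 and a β-galactosidase reporter. Compound added to medium, forskolin 5 min later, then (R)-α-methylhistamine 10 min after compound; 6 h at 37 °C. Cells lysed in phosphate assay buffer (pH 8) with 0.5% Triton and 40 mM β-mercaptoethanol; β-galactosidase read at 570 nm. Means of 4–6 experiments.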
(A reporter such as luciferase makes a cellular process visible.)

Assay [2] deals with T1, Histamine H3 receptor. Kind of assay: Displacement of [3H]RAMHA from human histamine H3 receptor expressed in SK-N-MC cells. It counts as cell-based. Put shortly:
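SK-N-MC membranes bearing human H3 incubated 60 min at room temperature with 0.5 nM [3H]-(R)-α-methylhistamine and competitor (0.01 nM to 10 µM). Rapid filtration, two washes in ice-cold 50 mM Tris–HCl/5 mM EDTA. Nonspecific binding with 10 µM histamine. pKi via Cheng–Prusoff; means of 4–6 experiments.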

Assay [3] deals with Histamine H3 receptor (Rattus norvegicus, UniProt Q9QYN8). The experiment in a line: Displacement of [3H]RAMHA from histamine H3 receptor in Wistar rat brain membrane. Type of assay: cell membranes. Put shortly:
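Membranes from male Wistar rat brain (150–200 g) incubated 45 min with 0.5 nM [3H]RAMHA and compound (0.03 nM to 10 µM) in 50 mM Tris–HCl pH 7.4, 50 mM NaCl, 0.5 mM EDTA. Vacuum filtration, two ice-cold buffer rinses. Nonspecific binding set with 10 µM thioperamide. pKi by Cheng–Prusoff.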

Assay [4] relates to SK-N-MC. The experiment in a line: Cytotoxicity against human SK-N-MC cells at 1 uM after 6 hrs by MTT test. Type of assay: functional, cell-based. The method in brief: (§1)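 MTT viability test: SK-N-MC cells held 6 h with compound (1–10 µM) or vehicle. MTT (5 mg/ml stock) added for 3 h, cells washed in PBS, formazan dissolved in 0.1 N HCl in isopropanol, absorbance read at 570 nm. Viability given relative to control.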
On the technique in general: Formazan colour is commonly taken as a measure of viable cells.

Assay [5] concerns SK-N-MC. Kind of assay: Cytotoxicity against human SK-N-MC cells at 10 uM after 6 hrs by MTT test. Type of assay: functional, cell-based. The method in brief:
as §1

Assay [6] deals with Histamine H2 receptor (Cavia porcellus, UniProt P47747). The experiment in a line: (§2) Antagonist activity at histamine H2 receptor in guinea pig atrium assessed as changes in rate of spontaneous beat. It counts as functional, tissue-based, Cardiac atrium. Put shortly:
(§3)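 Guinea-pig atria (H2) in Ringer–Locke at 31 °C (mM: NaCl 154.0, KCl 5.6, CaCl2 1.08, NaHCO3 5.95, glucose 11.1), gassed 95% O2–5% CO2. Spontaneous beating rate recorded by cardiotachograph. Cumulative dimaprit curves (0.1–100 µM) run without and with compound up to 10 µM. Affinity given as pKB by Furchgott, or as pD2′ by Van Rossum if non-surmountable.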

Assay [7] deals with Histamine H1 receptor (Cavia porcellus) (UniProt P31389). The experiment in a line: Antagonist activity at histamine H1 receptor in guinea pig terminal ileum. Type of assay: functional, tissue-based. The method in brief:
(§4)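 Guinea-pig (250–350 g) terminal ileum (H1) suspended isometrically in Krebs–Henseleit at 37 °C, aerated 95% O2–5% CO2. Cumulative histamine curves (1 nM to 1 µM) run without and with compound up to 10 µM. pKB (apparent pA2) from Furchgott's equation; pD2′ from Van Rossum's equation when antagonism was non-surmountable.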

In assay [8] the target is Histamine H3 receptor (Cavia porcellus) (UniProt Q9JI35). The experiment in a line: Antagonist activity at histamine H3 receptor in electrically-stimulated guinea pig ileum assessed as inhibition of (R)-alpha-methylhistamine-induced twitch contraction in presence of 1 uM mepyramine. Type of assay: functional, tissue-based. The method in brief: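 Guinea-pig ileum, electrically stimulated (0.1 Hz, 1 ms, submaximal voltage). Twitch inhibition by cumulative (R)-α-methylhistamine (1 nM to 1 µM) with 1 µM mepyramine present. Compounds tested at 1 nM to 30 µM. Potency as pKB from Furchgott's equation, or as pD2′ (Van Rossum) for non-surmountable antagonism.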
Sequence of Histamine H3 receptor (Cavia porcellus) (Q9JI35 whole entry): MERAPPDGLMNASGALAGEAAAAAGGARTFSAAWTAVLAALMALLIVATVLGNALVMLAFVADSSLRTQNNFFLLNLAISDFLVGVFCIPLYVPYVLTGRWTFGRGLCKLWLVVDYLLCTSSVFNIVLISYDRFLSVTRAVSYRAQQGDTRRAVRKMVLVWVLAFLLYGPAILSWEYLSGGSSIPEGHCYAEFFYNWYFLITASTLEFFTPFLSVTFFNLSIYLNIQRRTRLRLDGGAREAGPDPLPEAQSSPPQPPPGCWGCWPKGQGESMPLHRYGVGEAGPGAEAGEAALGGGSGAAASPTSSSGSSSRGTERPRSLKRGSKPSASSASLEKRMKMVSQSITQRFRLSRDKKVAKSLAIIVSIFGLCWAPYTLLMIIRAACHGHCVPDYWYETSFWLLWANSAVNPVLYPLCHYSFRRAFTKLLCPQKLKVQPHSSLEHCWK

The target of assay [9] is T2, Acetylcholinesterase (Rattus norvegicus) (UniProt P37136).
T2 sequence (whole entry): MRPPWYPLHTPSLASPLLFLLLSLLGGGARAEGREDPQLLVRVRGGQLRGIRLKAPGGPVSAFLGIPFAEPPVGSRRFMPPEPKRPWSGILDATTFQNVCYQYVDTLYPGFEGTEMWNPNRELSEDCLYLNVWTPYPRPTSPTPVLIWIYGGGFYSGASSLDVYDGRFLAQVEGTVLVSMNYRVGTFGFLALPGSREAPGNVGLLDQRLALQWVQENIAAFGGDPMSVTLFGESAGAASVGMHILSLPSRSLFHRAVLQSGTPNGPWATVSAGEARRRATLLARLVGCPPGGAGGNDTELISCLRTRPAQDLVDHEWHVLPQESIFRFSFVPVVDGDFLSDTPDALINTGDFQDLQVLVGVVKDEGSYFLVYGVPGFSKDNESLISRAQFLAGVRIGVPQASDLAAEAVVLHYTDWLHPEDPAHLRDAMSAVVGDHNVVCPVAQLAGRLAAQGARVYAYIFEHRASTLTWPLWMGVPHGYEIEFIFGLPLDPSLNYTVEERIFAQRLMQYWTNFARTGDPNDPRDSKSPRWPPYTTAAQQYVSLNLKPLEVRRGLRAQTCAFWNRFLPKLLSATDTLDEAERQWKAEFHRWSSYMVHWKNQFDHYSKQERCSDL
The experiment in a line: Inhibition of acetylcholinesterase in Wistar rat brain homogenate at upto 10 uM by Ellman's method. It counts as tissue-based. A general note: In Ellman's method for cholinesterases, released thiocholine reacts with DTNB.

For assay [10], the target named is Histamine H2 receptor (Cavia porcellus) (UniProt P47747). Kind of assay: Antagonist activity at histamine H2 receptor in guinea pig atrium assessed as changes in rate of spontaneous beat at upto 0.1 uM. Type of assay: functional, tissue-based. Conditions: Cardiac atrium. Put shortly: as §3
Sequence of Histamine H2 receptor (Cavia porcellus) (P47747 whole entry): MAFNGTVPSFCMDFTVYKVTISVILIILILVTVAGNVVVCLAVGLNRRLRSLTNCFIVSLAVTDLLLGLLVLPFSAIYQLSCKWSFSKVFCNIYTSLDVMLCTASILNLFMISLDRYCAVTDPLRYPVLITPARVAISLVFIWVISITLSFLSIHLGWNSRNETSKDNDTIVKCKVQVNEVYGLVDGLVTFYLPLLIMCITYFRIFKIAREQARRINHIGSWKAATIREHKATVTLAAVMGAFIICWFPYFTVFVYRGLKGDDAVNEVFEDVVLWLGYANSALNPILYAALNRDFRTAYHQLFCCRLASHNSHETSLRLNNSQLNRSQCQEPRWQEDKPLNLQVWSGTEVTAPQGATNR
Assay [11] has as its target Histamine H4 receptor (Homo sapiens, UniProt Q9H3N8). Kind of assay: Displacement of [3H]histamine from human histamine H4 receptor expressed in SK-N-MC cells at upto 10 uM.
Assay [12] addresses Histamine H2 receptor (Cavia porcellus) (UniProt P47747). Kind of assay: Antagonist activity at histamine H2 receptor in guinea pig atrium assessed as changes in rate of spontaneous beat at upto 3 uM. Type of assay: functional, tissue-based. Conditions: Cardiac atrium. Put shortly: as §3
For assay [13], the target named is Histamine H1 receptor (Cavia porcellus) (UniProt P31389). The experiment in a line: Antagonist activity at histamine H1 receptor in guinea pig terminal ileum at upto 10 uM. Type of assay: functional, tissue-based. The method in brief:
as §4

Assay [14] addresses Histamine H2 receptor (Cavia porcellus) (UniProt P47747). Described as §2. It counts as functional, tissue-based. Conditions: Cardiac atrium. The method in brief:
as §3

Assay [15] addresses T2, Acetylcholinesterase (Rattus norvegicus). Kind of assay: Inhibition of acetylcholinesterase in Wistar rat brain homogenate at upto 1 to 100 uM by Ellman's method. It counts as tissue-based. The method in brief: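 Male Wistar rat (150–200 g) brain homogenate in 0.1 M phosphate buffer (pH 8.0) with DTNB (5 mM) and compound at 1–100 µM. Reaction started at 37 °C by adding acetylthiocholine (75 mM solution) and stopped after 15 min with 4% formalin. 5-Thio-2-nitrobenzoate absorbance at 412 nm. Percent inhibition versus control; reported as pIC50.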

In assay [16] the target is T3, Acetylcholinesterase (Rattus norvegicus, UniProt P37136).
T3 sequence (P37136 whole entry): T2 sequence (whole entry)
Kind of assay: Inhibition of acetylcholinesterase in Wistar rat brain homogenate by Ellman's method. It counts as tissue-based.

Calls of active or inactive are those of the source. The calls are words filed in the database; no cut-off is given here.

Sequence of Histamine H1 receptor (Cavia porcellus) (P31389 whole entry): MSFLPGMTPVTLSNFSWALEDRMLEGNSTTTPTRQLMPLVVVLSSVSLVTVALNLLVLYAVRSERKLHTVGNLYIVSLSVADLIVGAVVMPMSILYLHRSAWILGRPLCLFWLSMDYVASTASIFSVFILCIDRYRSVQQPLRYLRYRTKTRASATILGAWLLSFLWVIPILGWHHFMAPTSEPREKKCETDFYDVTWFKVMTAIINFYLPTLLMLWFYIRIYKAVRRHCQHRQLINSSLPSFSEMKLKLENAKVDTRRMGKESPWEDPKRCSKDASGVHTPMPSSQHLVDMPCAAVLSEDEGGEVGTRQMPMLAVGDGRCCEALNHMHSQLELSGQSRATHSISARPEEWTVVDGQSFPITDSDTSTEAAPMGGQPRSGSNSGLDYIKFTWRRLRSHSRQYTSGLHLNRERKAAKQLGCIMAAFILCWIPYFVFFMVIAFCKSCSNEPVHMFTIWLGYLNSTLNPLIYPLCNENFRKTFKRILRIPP
Sequence of Histamine H4 receptor (Q9H3N8 whole entry): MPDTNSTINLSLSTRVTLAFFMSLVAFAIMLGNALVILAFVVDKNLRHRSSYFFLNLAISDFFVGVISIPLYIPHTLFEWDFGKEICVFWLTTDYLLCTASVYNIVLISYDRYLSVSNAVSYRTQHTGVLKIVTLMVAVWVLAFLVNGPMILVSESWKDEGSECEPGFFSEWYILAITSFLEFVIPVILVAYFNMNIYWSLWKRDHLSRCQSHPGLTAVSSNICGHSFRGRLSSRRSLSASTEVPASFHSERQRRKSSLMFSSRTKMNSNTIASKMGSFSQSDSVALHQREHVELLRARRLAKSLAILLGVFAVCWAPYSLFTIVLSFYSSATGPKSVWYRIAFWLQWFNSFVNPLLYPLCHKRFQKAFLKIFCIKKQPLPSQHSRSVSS
T1 sequence (Q9Y5N1 whole entry): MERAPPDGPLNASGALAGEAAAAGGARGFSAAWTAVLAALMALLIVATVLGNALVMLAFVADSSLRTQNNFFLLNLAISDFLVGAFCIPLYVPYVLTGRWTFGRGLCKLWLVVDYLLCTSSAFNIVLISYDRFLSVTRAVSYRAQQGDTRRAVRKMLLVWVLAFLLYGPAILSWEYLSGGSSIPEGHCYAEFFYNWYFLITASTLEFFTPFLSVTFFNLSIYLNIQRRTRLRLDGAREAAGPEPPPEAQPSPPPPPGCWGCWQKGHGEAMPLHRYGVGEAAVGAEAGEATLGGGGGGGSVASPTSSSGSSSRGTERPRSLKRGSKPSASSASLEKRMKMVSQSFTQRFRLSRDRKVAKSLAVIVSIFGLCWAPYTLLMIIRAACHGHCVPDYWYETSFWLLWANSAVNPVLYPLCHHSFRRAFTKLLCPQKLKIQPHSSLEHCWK
Sequence of Histamine H3 receptor (Rattus norvegicus, UniProt Q9QYN8) (Q9QYN8 whole entry): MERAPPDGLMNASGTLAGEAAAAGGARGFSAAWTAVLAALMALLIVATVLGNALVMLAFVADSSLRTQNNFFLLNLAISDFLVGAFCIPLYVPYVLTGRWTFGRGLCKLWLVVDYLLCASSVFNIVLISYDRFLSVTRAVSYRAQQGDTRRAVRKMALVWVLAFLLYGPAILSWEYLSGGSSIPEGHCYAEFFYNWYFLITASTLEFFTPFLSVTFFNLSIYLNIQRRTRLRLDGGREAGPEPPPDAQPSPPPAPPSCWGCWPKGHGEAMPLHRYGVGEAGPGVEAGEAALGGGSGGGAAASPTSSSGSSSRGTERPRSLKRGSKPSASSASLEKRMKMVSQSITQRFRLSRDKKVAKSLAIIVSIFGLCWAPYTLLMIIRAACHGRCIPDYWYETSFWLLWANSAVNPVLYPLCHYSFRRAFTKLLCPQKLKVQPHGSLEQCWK
Sequence of Histamine H2 receptor (P47747 whole entry): as the sequence (P47747 whole entry) above

As for `CCCN(CCC)Cc1ccc(-c2ccc(CN(CCC)CCC)cc2)cc1`, the pKb in assay [1] is 7.8; in assay [7], 5.54; in assay [8], 8.78. The inhibition constant (Ki) is 9.33 nM in assay [2] and 3.16 nM in assay [3]. For the same compound, the Activity result in assay [4] and in assay [5] was “Not toxic” each time. Moreover, in [6], the EC50 was 3390 nM.
On to `CC1CCN(CCc2ccc(-c3ccc(CCN4CCC(C)CC4)cc3)cc2)CC1`, for which the results for the pKb in assay [1], in [7] and in assay [8] were 8.17, 5.85 and 7.43, respectively. For the same compound, the Ki in [2] is 16.6 nM; in assay [3] it was 55 nM. Further, the Activity entry in assay [4] and in [5] was “Not toxic” each time. Also, the result in [9], in assay [10] and in assay [11] was inactive.
Regarding `CN(C)Cc1ccc(-c2ccc(CN3CCCCC3)cc2)cc1`, the pKb in [1] came to 8.92; in assay [8] it was 9.05. Also, the results for the Ki in assay [2] and in assay [3] were 2.19 nM and 1.32 nM, respectively. Moreover, the Activity result in assay [4] and in assay [5] was “Not toxic” each time. The outcome in [9], in assay [12], in [13] and in assay [11] was inactive.
Turning to `c1cc(-c2ccc(CCN3CCCCC3)cc2)ccc1CCN1CCCCC1`, the negative-log Kb (pKb) in assay [1] amounted to 8.5; in [14], 6.38; in assay [7] it was 5.32; in assay [8], 8.43. The Activity result in assay [4] and in assay [5] was “Not toxic” throughout. Moreover, the outcome in assay [9] and in assay [11] was inactive.
For the compound `CN(Cc1ccccc1)Cc1ccc(-c2ccc(CN3CCCCC3)cc2)cc1`, the pKb was determined as 7.98 in [1] and 7.34 in [8]. For the same compound, the Ki in assay [2] was 6.76 nM; in [3], 14.1 nM. For the same compound, the Activity result in assay [4] and in [5] was “Not toxic” each time. Further, the inhibition in assay [15] was found to be 79%. The compound also showed an IC50 in assay [16] of 3160 nM. The result in assay [10] and in assay [11] was inactive. Moreover, the pD2 in assay [7] turned out to be 4.75.
